Screening data (PubChem BioAssay)
Only some compounds are listed: those with a hit (about 3.5% of all), similar ones and a draw of the others.
MrgX1 antag – antagonists of human MrgX1 receptor, primary screen, HEK293 cells, Fluo-4 calcium flux; BAM8-22 antagonism; stronger effect = lower value; B-score at 10 µM; Mas-related G-protein coupled receptor member X1 (Homo sapiens), Q96LB2; hit rate 1.3% among 310,000;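 active = calcium-response B-score plate-corrected more than 3 library SD below zero, starting fluorescence within 5 deviations, no agonist response on first addition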;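 note: peak minus trough fluorescence over baseline after final BAM8-22 challenge near maximal dose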
Target sequence (Q96LB2 whole entry, looked up): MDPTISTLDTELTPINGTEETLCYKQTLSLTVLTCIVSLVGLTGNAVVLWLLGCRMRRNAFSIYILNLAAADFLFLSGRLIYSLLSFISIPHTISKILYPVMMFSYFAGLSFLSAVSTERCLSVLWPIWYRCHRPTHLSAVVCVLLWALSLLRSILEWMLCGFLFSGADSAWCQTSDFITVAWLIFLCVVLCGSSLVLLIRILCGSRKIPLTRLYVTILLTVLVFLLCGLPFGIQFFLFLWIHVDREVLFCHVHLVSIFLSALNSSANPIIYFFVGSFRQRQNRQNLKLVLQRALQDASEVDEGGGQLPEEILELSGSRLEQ
MrgX1 agonist – agonists of human MrgX1 receptor, primary screen, HEK293 cells, Fluo-4 calcium flux; Mas-related G-protein coupled receptor member X1 (Homo sapiens), Q96LB2; Fluo-4 calcium fluorescence, agonist mode; stronger effect = higher value; B-score at 10 µM; hit rate 0.44% among 310,000; AID 588627, 2011;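 active = calcium response B-score plate-corrected fluorescence ratio at least 3 library SD, with starting fluorescence B-score inside 5 SD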
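Test system: HEK293 cells stably expressing human MrgX1 receptor; Input: fifteen thousand cells per well; Dosing: compound delivered in addition one of three; Schedule: overnight seeding, then 1 h dark dye loading; Technique: Fluo-4 NW calcium fluorescence; Measure: B-scored fluorescence response ratio; Controls: positive and negative controls per plate.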
RGS4 act – RGS4 potentiators or activators, primary screen, cell-based, HEK293 M3R inducible RGS4, calcium flux; AID 463111, 2010; carbachol calcium flux Fluo4; stronger effect = lower value; B-score at 10 µM; hit rate 0.92% among 310,000;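 active = B-score of the integrated calcium signal more than 4 SD below the library mean, with starting fluorescence not abnormally high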;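 note: negative B-score means reduced calcium response which marks RGS4 activation or potentiation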
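System: HEK293 FlpIn-TREx cells, stable M3R, doxycycline-inducible RGS4. Timing: overnight RGS4 induction, 30 min dye load 37 °C, 20 min compound RT. Also added: carbachol, ECmax concentration. Measured by: Fluo4 fluorescence kinetic imaging of calcium. Evaluation: integrated calcium ratio converted to B score.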
MrgX1 allo act – positive allosteric modulators of MrgX1, primary screen, HEK293 cells, Fluo-4 calcium flux. FDSS; stronger effect = higher value. B-score at 10 µM. hit rate 0.63% among 310,000;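 active = plate-corrected calcium response at least 3 library SD above typical, normal starting fluorescence, not activating the receptor alone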;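 note: compound read alongside a low EC10 to EC30 dose of BAM8-22 agonist; peak minus trough fluorescence over baseline measured at the second addition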
RGS4 inh – RGS4 inhibitors, primary screen, cell-based, HEK293 M3R inducible RGS4, calcium flux; Regulator of G-protein signaling 4 (Homo sapiens), P49798; Fluo-4 calcium flux; stronger effect = higher value; triggered by carbachol at its EC20; B-score at 10 µM; hit rate 0.45% among 310,000;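 active = B-score, a plate-corrected calcium signal, over three deviations above library mean, with baseline fluorescence within five deviations of library mean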;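 note: RGS4 expression induced by doxycycline in cells with stable M3 receptor; B-score is computed from the integrated fluorescence ratio over baseline after carbachol; higher B-score means a larger calcium signal and so more RGS4 inhibition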
Target sequence (P49798 whole entry, looked up): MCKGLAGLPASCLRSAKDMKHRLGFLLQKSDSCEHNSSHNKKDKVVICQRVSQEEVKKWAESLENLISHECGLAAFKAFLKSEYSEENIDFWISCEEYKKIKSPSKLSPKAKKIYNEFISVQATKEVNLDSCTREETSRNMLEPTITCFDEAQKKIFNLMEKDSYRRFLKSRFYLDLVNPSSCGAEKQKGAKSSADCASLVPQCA
MrgX1 ant reconf – MrgX1 receptor antagonists, duplicate retest, confirmation, HEK293 cells, Fluo-4 calcium flux; shares compounds with MrgX1 antag; BAM8-22 calcium flux; stronger effect = lower value; remaining BAM8-22 calcium response % of control (stronger effect = lower value), % at 10 µM; hit rate 19% among 2,300; AID 602420, 2012;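 active = remaining agonist calcium response no higher than 100% minus 3 SD of agonist-only control wells, with starting fluorescence near control levels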;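 note: agonist BAM8-22 given at a near maximal EC90 to ECmax level; peak minus minimum fluorescence divided by baseline after agonist addition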
HEK293 Ca flux – nonspecific calcium signal in parental HEK293, confirmation, counter-screen for MrgX1 antagonist project, parental HEK293 cells, Fluo-4 calcium flux; AID 624111, 2012; shares compounds with MrgX1 antag; fluorescence ratio F(max-min)/F0 at 10 µM; Fluo-4 calcium fluorescence, FDSS; hit rate 2% among 4,000;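 active = duplicate-averaged calcium fluorescence ratio at least three times the standard deviation of buffer wells, a nonspecific response in parental cells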
HEK293 Ca counter – calcium response in parental HEK293 cells, primary screen, counter-screen for MrgX1 allosteric activator project, cell-based, Fluo-4 calcium flux, duplicate; shares compounds with MrgX1 antag; hit rate 0.4% among 4,000; Fluo-4 fluorescence ratio; stronger effect = higher value; fluorescence ratio F(max-min)/F0 at 10 µM; AID 624114, 2012;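 active = calcium fluorescence ratio, averaged over duplicates, at least 3 SD of the buffer-well ratio, meaning a nonspecific response in receptor-free cells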;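 note: untransfected parental HEK293 lacking MrgX1 used as counterscreen for MrgX1 allosteric activators; fluorescence change taken during the second addition on a kinetic imager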
HEK293 Ca cntr2 – calcium response in parental HEK293 cells, primary screen, counter-screen for MrgX1 agonist project, cell-based, Fluo-4 calcium flux, duplicate, agonist mode; shares compounds with MrgX1 antag; Fluo-4 calcium fluorescence (FDSS); stronger effect = higher value; fluorescence ratio F(max-min)/F0 at 10 µM; hit rate 8.7% among 4,000;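 active = calcium fluorescence ratio at least three times the spread of buffer wells, meaning a non-specific response in parental cells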
The depositor's hits bear a star; i = inactive; · = no result given.

SMILES | MrgX1 antag | MrgX1 agonist | RGS4 act | MrgX1 allo act | RGS4 inh | MrgX1 ant reconf | HEK293 Ca flux | HEK293 Ca counter | HEK293 Ca cntr2
Cc1cccc(NC(=S)Nc2c(C)n(C)n(-c3ccccc3)c2=O)c1C | -18* | i | i | i | i | i | i | i | i
Cc1onc(C(=O)NN)c1C(=O)Nc1ncc(C(F)(F)F)cc1Cl | i | i | i | i | i | · | · | · | ·
Cc1nc2sc(C(c3ccco3)N3CCC(C)CC3)c(O)n2n1 (stereo not given) | -5.2* | i | i | i | i | i | i | i | i
O=C(CO/N=C/c1ccc(OC(F)F)cc1)NC1CCCCCC1 | i | i | i | i | i | · | · | · | ·
O=C(CCc1ccccc1)Nc1cc(C(F)(F)F)ccc1Cl | -4.5* | i | i | i | i | i | i | i | i
COc1ccc(Cn2c(C)ccc2C)cc1 | -6.3* | i | i | i | i | i | i | i | i
OC(c1ccccn1)C1CCN(Cc2nc(C(c3ccccc3)c3ccccc3)no2)CC1 (stereo not given) | i | i | i | i | i | · | · | · | ·
CCN(CC)C(=O)CSc1nc(OC)cc(=O)[nH]1 | -9.5* | i | i | i | i | i | i | i | 53*
NC(=O)C1CCN(c2ncnc3c2c(-c2ccccc2)cn3-c2ccccc2)CC1 | -5.2* | i | i | i | i | i | i | i | i
CC(=O)NCCC(=O)N(C)CC1CCN(CCc2cccc(C(F)(F)F)c2)CC1 | i | i | i | i | i | · | · | · | ·
C=CCc1cccc(/C=N/NC(=O)C(C)Nc2ccc(C)cc2)c1O (stereo not given) | i | i | i | i | i | · | · | · | ·
COc1ccccc1C(=O)COC(=O)c1cc([N+](=O)[O-])ccc1N1CCOCC1 | i | i | i | i | i | · | · | · | ·
O=C(COc1ccccc1)NC(=S)Nc1ccc2c3c(cccc13)CC2 | i | i | i | i | i | · | · | · | ·
Cc1ccc(S(=O)(=O)Cn2nnnc2C(C(C)C)N2CCN(Cc3ccco3)CC2)cc1 (stereo not given) | -5.7* | i | i | i | i | i | i | i | i
CC(C)(C)c1ccc(S(=O)(=O)N2CCC(c3nc4ccc(Cl)cc4[nH]3)CC2)cc1 | -6* | i | i | i | i | i | i | i | i
Cc1ccc(NC(=S)NCCc2ccccc2)c(C)c1 | -5.2* | i | i | i | i | i | i | i | i
CCn1cc(C(=O)NCCc2ccccc2)c(=O)c2cc(S(=O)(=O)N3CCCC3)ccc21 | i | i | i | i | i | · | · | · | ·
Cc1cc2nc(C(C)(C)C)cc(N)n2n1 | i | i | i | i | i | · | · | · | ·
CCCC(=O)Nc1cc(OC)c(NC(=O)NC2CCCCC2)cc1OC | -4.6* | i | i | i | i | i | i | i | i
